{"source": "ChEMBL document CHEMBL4414649", "about": "“Microbial Transformation of Cycloastragenol and Astragenol by Endophytic Fungi Isolated from Astragalus Species” (J Nat Prod, 2019)", "key": {"[1]": {"target": "Telomerase reverse transcriptase (Homo sapiens) (UniProt O14746)", "sequence (O14746 whole entry)": "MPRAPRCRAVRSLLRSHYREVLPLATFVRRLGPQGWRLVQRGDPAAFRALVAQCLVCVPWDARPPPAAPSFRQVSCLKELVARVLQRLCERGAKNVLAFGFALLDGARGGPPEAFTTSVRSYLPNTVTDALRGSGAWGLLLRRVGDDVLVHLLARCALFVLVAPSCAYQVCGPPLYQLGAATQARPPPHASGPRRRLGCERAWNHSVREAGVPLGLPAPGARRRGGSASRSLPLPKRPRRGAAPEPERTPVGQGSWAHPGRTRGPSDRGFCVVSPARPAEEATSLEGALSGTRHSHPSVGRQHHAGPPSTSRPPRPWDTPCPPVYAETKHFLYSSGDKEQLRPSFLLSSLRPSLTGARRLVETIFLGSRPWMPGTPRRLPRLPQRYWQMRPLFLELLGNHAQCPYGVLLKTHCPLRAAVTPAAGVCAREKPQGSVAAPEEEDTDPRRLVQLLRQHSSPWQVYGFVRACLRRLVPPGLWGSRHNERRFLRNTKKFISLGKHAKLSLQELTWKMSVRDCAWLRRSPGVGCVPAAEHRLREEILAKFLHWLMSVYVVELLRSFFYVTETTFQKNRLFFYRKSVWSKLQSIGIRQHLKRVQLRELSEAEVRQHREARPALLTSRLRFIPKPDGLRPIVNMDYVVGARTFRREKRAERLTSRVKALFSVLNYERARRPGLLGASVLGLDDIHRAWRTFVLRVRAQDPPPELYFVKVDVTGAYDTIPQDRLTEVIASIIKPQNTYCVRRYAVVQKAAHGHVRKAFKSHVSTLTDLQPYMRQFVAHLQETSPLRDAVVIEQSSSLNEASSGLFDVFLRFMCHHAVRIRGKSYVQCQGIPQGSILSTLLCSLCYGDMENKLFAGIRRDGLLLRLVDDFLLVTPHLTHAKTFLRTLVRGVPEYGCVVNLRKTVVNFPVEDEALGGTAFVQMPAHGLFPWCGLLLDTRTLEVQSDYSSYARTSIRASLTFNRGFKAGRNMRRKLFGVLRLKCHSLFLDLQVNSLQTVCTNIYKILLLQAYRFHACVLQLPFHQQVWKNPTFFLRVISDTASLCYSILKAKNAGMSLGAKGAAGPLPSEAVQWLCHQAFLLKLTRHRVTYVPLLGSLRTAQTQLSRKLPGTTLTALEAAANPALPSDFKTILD", "assay": "Activation of telomerase activity in human neonatal primary epidermal keratinocytes assessed as fold change at 0.1 to 30 nM after 24 hrs by PCR-based TRAP assay relative to untreated control", "method_in_brief": "(§1)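 HEKn cells from ATCC, grown in dermal basal cell medium with keratinocyte growth supplements. Seeded, medium refreshed next day, then treated 24 h the following day (0.1–30 nM; DMSO control). 2 × 10^5 harvested cells lysed on ice 30 min, lysate spun 16000g 20 min. Telomerase measured by TRAP PCR-ELISA, absorbance at 450 nm (reference ~690 nm). Fold activation versus DMSO-treated cells.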"}, "[2]": {"target": "Telomerase reverse transcriptase (Homo sapiens) (UniProt O14746)", "assay": "Activation of telomerase activity in human neonatal primary epidermal keratinocytes assessed as fold change at 2 nM after 24 hrs by PCR-based TRAP assay relative to untreated control", "method_in_brief": "as §1"}, "[3]": {"target": "Telomerase reverse transcriptase (Homo sapiens) (UniProt O14746)", "assay": "Activation of telomerase activity in human neonatal primary epidermal keratinocytes assessed as fold change at 0.1 nM after 24 hrs by PCR-based TRAP assay relative to untreated control", "method_in_brief": "as §1"}, "[4]": {"target": "Telomerase reverse transcriptase (Homo sapiens) (UniProt O14746)", "assay": "Activation of telomerase activity in human neonatal primary epidermal keratinocytes assessed as fold change at 0.5 nM after 24 hrs by PCR-based TRAP assay relative to untreated control", "method_in_brief": "as §1"}}, "data": [{"molecule": "CC(C)(O)[C@@H]1CC[C@](C)([C@H]2[C@@H](O)C[C@@]3(C)[C@@H]4C[C@H](O)[C@H]5C(C)(C)[C@@H](O)CC[C@@]56C[C@@]46CC[C@]23C)O1", "values": [{"measurement": "fold change (FC)", "setting": "[1]", "value": "1.5 to 5.2"}, {"measurement": "fold change (FC)", "setting": "[2]", "value": 5.2}, {"measurement": "fold change (FC)", "setting": "[3]", "value": 1.5}]}, {"molecule": "CC(C)(O)[C@@H]1CC[C@](C)([C@H]2[C@@H](O)C[C@@]3(C)[C@@H]4C[C@H](O)[C@H]5C(C)(C)C(=O)CC[C@@]56C[C@@]46[C@@H](O)C[C@]23C)O1", "values": [{"measurement": "fold change (FC)", "setting": "[1]", "value": "1.5 to 5.2"}]}, {"molecule": "CC(C)(O)[C@@H]1CC[C@](C)([C@H]2[C@@H](O)C[C@@]3(C)[C@@H]4C[C@H](O)[C@H]5C(C)(C)[C@@H](O)CC[C@]5(C)C4=C[C@H](O)[C@]23C)O1", "values": [{"measurement": "fold change (FC)", "setting": "[1]", "value": "1.5 to 5.2"}, {"measurement": "fold change (FC)", "setting": "[3]", "value": 3.8}]}, {"molecule": "CC(C)(O)[C@@H]1CC[C@](C)([C@H]2[C@@H](O)C[C@@]3(C)[C@@H]4C[C@H](O)[C@H]5C(C)(C)[C@@H](O)CC[C@@]56C[C@@]46C[C@H](O)[C@]23C)O1", "values": [{"measurement": "fold change (FC)", "setting": "[1]", "value": "1.5 to 5.2"}, {"measurement": "fold change (FC)", "setting": "[4]", "value": 5}]}, {"molecule": "CC(C)(O)[C@@H]1CC[C@](C)([C@H]2[C@@H](O)C[C@@]3(CO)[C@@H]4C[C@H](O)[C@H]5C(C)(C)C(=O)CC[C@@]56C[C@@]46CC[C@]23C)O1", "values": [{"measurement": "fold change (FC)", "setting": "[1]", "value": "1.5 to 5.2"}, {"measurement": "fold change (FC)", "setting": "[3]", "value": 3.5}]}]}
